Screening results (PubChem BioAssay)
PREPL inh = inhibitors of human prolyl oligopeptidase-like enzyme PREPL; Q4J6C6; recombinant PREPL, fluorescence polarization activity-based probe; inhibition, % at 5.96 µM; 320,000 compounds, 0.68% hits; AID 2751; in the data active = inhibition above about 43%;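 also: 0% = enzyme with DMSO and 100% = wells lacking enzyme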
PP5 primary = blocks human protein phosphatase 5 activity. P53041. purified PP5c, OMFP substrate fluorescence. inhibition, % at 6.7 µM. 320,000 compounds, 0.18% hits;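 active = inhibition above the campaign's mean inhibition across all tested compounds plus 3 SD, cut at about 9.5% in these data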;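 also: 0% = DMSO only and 100% = 100 µM cantharidin control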
UCH37 inh = human UCH37 deubiquitinating enzyme inhibition; inhibition, % (no concentration beside the values); purified proteasome/UCH37, Ub-AMC cleavage fluorescence; Q9Y5K5; AID 588478; 330,000 compounds, 0.33% hits;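 active = mean inhibition over replicate wells above about 20%, limit read from the data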;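 also: 0% = compound-free wells with enzyme and 100% = wells lacking proteasome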
Target sequence (Q9Y5K5 whole entry, looked up): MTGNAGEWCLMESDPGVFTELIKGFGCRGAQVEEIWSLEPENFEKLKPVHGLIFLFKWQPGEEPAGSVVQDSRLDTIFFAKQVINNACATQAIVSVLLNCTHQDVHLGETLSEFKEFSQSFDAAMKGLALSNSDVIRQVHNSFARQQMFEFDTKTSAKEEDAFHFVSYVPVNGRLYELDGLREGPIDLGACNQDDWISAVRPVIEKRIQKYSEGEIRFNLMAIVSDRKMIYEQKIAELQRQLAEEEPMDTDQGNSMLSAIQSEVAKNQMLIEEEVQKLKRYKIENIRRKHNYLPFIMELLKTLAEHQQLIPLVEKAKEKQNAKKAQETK
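Material: human UCH37 enzyme supplied as purified proteasome complex. Measure: % inhibition of Ub-AMC cleavage fluorescence. Medium: pH 7.4 Tris-HCl (50 mM) with ovalbumin, ATP-MgCl2, DTT. Times: 30 min preincubation with enzyme, 25 min cleavage at room temperature. Detection: AMC fluorescence intensity at 355/460 nm.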
PP1 inh = PP1-alpha (human) inhibition in PP5 counter-screen; 320,000 compounds, 0.9% hits; AID 2235; purified PP1alpha, OMFP fluorescence; inhibition, % at 6.7 µM; P62136;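 active = inhibition above the mean inhibition of all tested compounds plus 3 SD, computed separately for each screening campaign, cut at about 15% in these data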
Target sequence (P62136 whole entry, looked up): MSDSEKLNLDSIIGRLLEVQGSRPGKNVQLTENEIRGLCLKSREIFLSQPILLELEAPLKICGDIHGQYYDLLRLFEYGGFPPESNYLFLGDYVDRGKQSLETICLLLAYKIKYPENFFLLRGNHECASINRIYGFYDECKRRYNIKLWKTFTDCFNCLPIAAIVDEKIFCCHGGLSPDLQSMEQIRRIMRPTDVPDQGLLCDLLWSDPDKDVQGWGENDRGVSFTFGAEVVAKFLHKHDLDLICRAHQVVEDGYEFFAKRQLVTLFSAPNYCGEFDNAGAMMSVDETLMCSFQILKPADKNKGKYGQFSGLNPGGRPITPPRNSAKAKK
UBC13 polyUb = blocks human UBC13 polyubiquitin chain formation; P61088; inhibition, % at 20 µM; 330,000 compounds, 0.47% hits; AID 485273; TR-FRET; in the data active = inhibition above about 45%, passing the limit was not always enough; inconclusive = no clear call, values can overlap the other calls
CTSL1 counter = blocks F. hepatica cathepsin L1 in PFM18AAP counter-screen; 300,000 compounds, 0.49% hits; recombinant F. hepatica cathepsin L1, Z-Leu-Arg-MCA fluorescence; inhibition, % at 5.96 µM;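 active = inhibition above the mean of all tested compounds plus 3 SD, set per screening campaign, cut at about 17% in these data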;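 also: 0% = plate median of test compound wells and 100% = 1 µM Z-Phe-Ala-diazomethylketone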
Casp3 counter = inhibits human caspase-3 in UBC13 counter-screen; 1,400 compounds, 4% hits; inhibition, % at 20 µM; Recombinant caspase-3, Caspase-Glo 3/7 luminescence, 60 min; shares compounds with UBC13 polyUb;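 active = mean inhibition across replicates above about 26%, limit read from the data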;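 also: plate controls were DMSO with caspase-3 for no effect and DMSO wells lacking enzyme for full effect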
UBC13 conf = human UBC13 polyubiquitin inhibition, confirmed; inhibition, % at 10 µM; shares compounds with UBC13 polyUb; 1,400 compounds, 68% hits; AID 488859; UBC13 polyubiquitination, TR-FRET, biochemical; in the data active = inhibition above about 45%; inconclusive = no clear call, values can overlap the other calls
* marks the source's active call; other numbers are inactive results; i = inactive; ? = inconclusive; · = no result given. Shown are actives, neighbours in structure and some others; about 2.3% of the full set was active somewhere.

SMILES	PREPL inh	PP5 primary	UCH37 inh	PP1 inh	UBC13 polyUb	CTSL1 counter	Casp3 counter	UBC13 conf
C=CCn1c(N2CCN(c3ccc(OC)cc3)CC2)nc2c1c(=O)n(C)c(=O)n2C	42.9	0.8	2.0	-0.7	3.5	-8.6	·	·
CC(C)CC(C(=O)NC(C)(C)C)N(Cc1ccccc1Cl)C(=O)c1snc(C(N)=O)c1N (stereo not drawn)	·	·	-29.8	·	71.0*	·	4.1	93.1*
CC(=O)OC[C@H]1O[C@@H](n2ncc(=O)[nH]c2=O)[C@H](OC(C)=O)[C@@H]1OC(C)=O	8.5	0.2	2.7	-3.2	0.5	6.6	·	·
CCOc1c(OC(C)=O)ccc(/C=C/c2ccc3cccc(OC(C)=O)c3n2)c1[N+](=O)[O-]	12.7	2.2	2.2	8.4	-27.8	-18.6	·	·
O=C(NN=Cc1cccnc1)c1cc(-c2ccccc2)nc2ccccc12	·	·	2.4	·	·	·	·	·
COCC(=O)NN=Cc1ccccc1OC/C=C/c1ccccc1	·	·	1.9	·	·	·	·	·
O=C(NNC(=O)c1nn(-c2ccc(F)cc2)ccc1=O)c1ccccc1Cl	16.6	-1.6	5.9	-1.9	80.9*	2.6	-3.7	91.0*
Cc1ccc(C(=O)NN=Cc2ccc3c(c2)OCO3)o1	·	·	3.4	·	·	·	·	·
O=C1c2cccc3cccc(c23)C(=O)N1CCc1ccccc1	-0.7	1.0	-24.1	0.7	51.3*	4.5	3.3	?
COc1ccc(OCc2nc3c4cc(OC)c(OC)cc4nc(=S)n3[nH]2)cc1	6.6	-1.0	4.6	-2.8	58.6*	2.2	4.4	44.3
COc1ccc(C2CC(=O)c3cnc(N4CCc5ccccc54)nc3C2)cc1OC (stereo not drawn)	4.7	-0.2	i	1.0	59.5*	1.6	2.5	?
Cc1nc(N)sc1C(=O)N/N=C/c1c[nH]c2ccccc12	11.4	0.2	·	-5.5	79.2*	-0.2	14.1	113.7*
COc1ccc(C(=O)CSc2ccc(-c3ccccc3)nn2)cc1	-27.2	0.7	-1.8	3.2	4.0	3.9	·	·
CCC(=O)NC(=S)NNC(=O)c1ccc(NC(=O)c2ccccc2)cc1	-3.5	0.0	-2.7	-6.3	70.7*	-0.9	12.5	91.2*
COC(=O)c1cccc(Cn2c(Cl)c(C=NNc3ccccc3C)sc2=O)c1	·	·	4.3	·	·	·	·	·
COc1ccc(C2C(C(=O)c3ccc(C)o3)=C(O)C(=O)N2c2cc(C)on2)cc1OC (stereo not drawn)	2.0	-0.8	1.0	-3.1	-5.4	1.4	·	·
CC(=NNC(=O)c1ccccc1F)c1cccc(NC(=O)c2ccccc2)c1	·	·	5.3	·	·	·	·	·
O=C(O)c1ccc(N/N=C/c2ccc(-c3ccc(Cl)cc3Cl)o2)cc1	42.1	-1.6	·	13.4	16.9	4.9	·	·
CCCN(CCC)CCNC(=O)c1cc2c(=O)n(CC)c3ccccc3c2s1	-79.2	1.9	-277.2	-3.2	73.0*	-2.6	-3.2	74.0*
CCN(CC)CCCNc1ccc(-c2nnc(-c3ccc(OCC(C)C)cc3)o2)cn1	-5.5	2.6	·	1.6	46.8*	0.2	4.5	77.5*
COc1ccc(-c2cc3c(=O)n(CC(=O)NCCCN4CCC(N5CCCCC5)CC4)nc(C)n3n2)cc1	2.4	0.9	·	-4.0	71.1*	5.5	-0.9	34.0
CCN(CC)CCNC(=O)c1cc2c(s1)-c1ccccc1SC2	-13.1	0.8	-271.8	-1.5	50.5*	2.3	-4.2	53.4*
CC(=O)c1cccc(N=c2scc(-c3ccc(S(=O)(=O)N4CCOCC4)cc3)n2CCO)c1	14.9	1.0	0.0	-0.2	-14.8	-1.9	·	·
CNC(=O)COC(=O)/C=C/c1cn(-c2ccccc2)nc1-c1ccc(C)o1	-3.0	-0.1	-148.6	0.5	54.8*	-6.9	0.0	44.4
Cc1cccc(NN=C(C#N)S(=O)(=O)C(C)(C)C)c1	·	·	4.3	·	·	·	·	·
SMILES	PREPL inh	PP5 primary	UCH37 inh	PP1 inh	UBC13 polyUb	CTSL1 counter	Casp3 counter	UBC13 conf
C/C(CC(=O)Nc1ccc(Cl)c(C(F)(F)F)c1)=N\NC(=O)c1ccccc1O	12.4	2.9	·	3.5	-6.0	4.0	·	·
Cc1ccc(NC(=S)NNC(=O)c2nnn(-c3ccccc3)c2C)cc1	-3.3	3.6	2.4	-1.2	45.0*	-0.5	3.2	48.2*
CCOC(=O)c1ccc(NC(=O)c2nc[nH]c2C(=O)N[C@@H](C)C(=O)OC(C)(C)C)cc1	-5.5	0.2	5.6	-1.5	58.0*	1.0	-3.9	37.5
CCN(CC)Cc1c(C(=O)NN=Cc2cccc(OCc3cccc(Cl)c3)c2)nnn1-c1nonc1N	·	·	1.1	·	·	·	·	·
COc1cc(CNCCc2c[nH]c3ccccc23)ccc1OCc1ccccc1F	-92.6	1.9	0.9	2.4	47.1*	-0.9	-0.7	44.2
Cc1cccc(NN=Cc2ccc(O)c(O)c2O)c1	·	·	6.9	·	·	·	·	·
CCCCNc1c(-c2ccc(OC)c(SC3CCCCC3)c2)nc2cc(C)ccn12	18.4	5.9	-162.8	11.8	49.9*	-1.4	2.7	21.7
CCC(c1nnnn1Cc1cccs1)N1CCN(c2nc3ccccc3s2)CC1 (stereo not drawn)	20.5	0.6	0.5	3.8	-0.9	2.2	·	·
CCCCNC(=S)NCC(c1ccccc1)c1c[nH]c2ccccc12 (stereo not drawn)	0.3	5.2	4.0	1.7	9.4	2.9	·	·
N#CC(=NNc1cccc2ccccc12)c1nnc2n1CCCCC2	·	·	3.9	·	·	·	·	·
NC(=O)CCCn1c(C(=O)c2cc(Cl)c(N)c(Cl)c2)c2ccc(C(F)(F)F)cc2[n+]1[O-]	5.7	5.2	1.9	0.3	96.6*	4.8	1.1	92.8*
C#CCOCCOCCOCCNc1nc(N2CCN(C(=O)[C@H]([C@@H](C)CC)n3cc([C@@H](N)CO)nn3)CC2)nc(N2CCN(C(=O)[C@H](CCCCN)n3cc([C@@H](N)C(C)CC)nn3)CC2)n1 (stereo partly drawn)	12.0	0.0	1.3	-0.7	3.1	3.7	·	·
O=S(=O)(N=C([O-])C[n+]1ccccc1)c1ccc(Cl)cc1	·	·	3.7	·	·	·	·	·
COc1ccccc1NC(=O)Nc1nc(CC(=O)Nc2ccc(F)cc2)cs1	3.9	3.5	1.9	-2.3	13.7	1.5	·	·
C[n+]1c(/C=C/c2ccc(O)cc2)ccc2ccccc21	9.4	2.8	16.0	6.2	-219.9	0.8	·	·
NC1=NC[C@H](Cc2ccccc2)N1CCc1cc(C(F)(F)F)cc(C(F)(F)F)c1	12.1	1.3	1.7	6.8	80.1*	-3.6	-9.9	45.0*
CC1C(=O)NN=C1C(=O)NN=C/C(Br)=C/c1ccccc1 (stereo not drawn)	·	·	9.5	·	·	·	·	·
COc1nc(-c2cccs2)cc(-c2ccc(C)cc2)c1C#N	4.0	2.1	-273.4	0.0	27.7	1.6	·	·
Nc1nonc1-n1nnc(C(=O)N/N=C/c2ccccc2Br)c1CN1CCCC1	13.9	0.1	·	-1.8	63.3*	2.7	-3.9	2.0
CCN1CCN(C(=O)CSc2cc(=O)n(CC)c3ccccc23)CC1	-1.1	-1.3	-1.7	1.9	46.6*	1.9	-2.2	?
